According to ChEMBL document CHEMBL3259624, “Netamines H-N, tricyclic alkaloids from the marine sponge Biemna laboutei and their antimalarial activity” (J Nat Prod, 2014):
Active and inactive are the calls of the source. The calls are words filed in the database; no cut-off is given here.

How the values were obtained:
[1] = system: KB; assay: Cytotoxicity against human KB cells at 1 uM after 72 hrs; format: functional, cell-based
In short: (§1)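 KB cells exposed to compounds for 72 h, with DMSO-only cells as control. Proliferation was read with CellTiter 96 Aqueous One reagent and expressed as % inhibition of proliferation relative to the DMSO control, as mean ± SE of triplicate.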

[2] = system: KB; assay: Cytotoxicity against human KB cells after 72 hrs; format: functional, cell-based; in short: as §1
[3] = system: Plasmodium falciparum; assay: Antiplasmodial activity against Plasmodium falciparum by LDH assay; format: functional, organism-based

IC50 [3] [nM]	Structure (SMILES)	Activity [1]	IC50 [2] [nM]
	CCC/C=C\C[C@@H]1c2nc(N)nc3c2[C@@H](CC3)C[C@H]1CCC (relative stereo)	inactive	
	CCC/C=C\CC1=C2N=C(N)N[C@H]3CC[C@@H](C[C@H]1C)[C@@H]23 (relative stereo)		1000
	CCC/C=C\C[C@H]1c2nc(N)nc3c2[C@@H](CC3)C[C@H]1CCC	inactive	
2400	CCC[C@@H]1C[C@@H]2CC[C@@H]3NC(N)=NC(=C1CC)[C@H]23 (relative stereo)	inactive	
	CCCC[C@@H]1c2nc(N)nc3c2[C@@H](CC3)C[C@H]1CCC	inactive	
	CCC/C=C\C[C@@H]1c2nc(N)nc3c2[C@@H](CC3)C[C@H]1C	inactive	
20700	CCC/C=C\C[C@H]1c2nc(N)nc3c2[C@@H](CC3)C[C@H]1C	inactive	
	CC/C=C/C1=C2N=C(N)N[C@H]3CC[C@@H](C[C@@H]1C)[C@@H]23	inactive	
	CCCCCCC1=C2N=C(N)N[C@H]3CC[C@@H](C[C@H]1CCC)[C@@H]23	inactive	
